Data set [1] concerns the target T1, BCR/ABL p210 fusion protein (Homo sapiens, UniProt A1Z199). Nature of the data set: Inhibition of BCR/ABL p210 fusion protein autophosphorylation at Y245 in human KU812 cells at 0.01 to 3 uM measured after 2 hrs by immunoblotting. It counts as cell-based. Summed up:
(§1)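 After an ice-cold PBS wash, cells were lysed in RIPA buffer (50 mM Tris pH 8.0) with protease and phosphatase inhibitors, and protein was quantified by BCA. Lysates were run on SDS-PAGE, transferred to PVDF and blocked in 5% milk/TBST. Phospho- and total proteins were probed by immunoblot with ECL detection; β-actin served as loading control.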

Data set [2] addresses Tyrosine-protein kinase ABL1 (Homo sapiens, UniProt P00519). Briefly: Inhibition of C-terminal His-tagged human ABL1 expressed in baculovirus infected SF9 cells using Tyr 02 peptide as substrate measured after 1 hr by FRET based Z'Lyte assay.
Data set [3] concerns K562. Briefly: Induction of apoptosis in human K562 cells assessed as increase in cleaved caspase-3 level at 0.1 to 3 uM by Western blot analysis. It counts as functional, cell-based. The procedure, abridged:
(§2)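 Cells were treated with DMSO or serially diluted compound for the indicated periods. They were washed in ice-cold PBS and lysed in RIPA buffer with protease/phosphatase inhibitors, and protein was quantified by BCA. Lysates were resolved by SDS-PAGE, transferred to PVDF and blocked in 5% milk/TBST. Blots were probed for PARP and caspase-3, with β-actin as loading control, and detected by ECL.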

Data set [4] deals with T1, BCR/ABL p210 fusion protein. Briefly: Inhibition of human BCR/ABL p210 fusion protein expressed in BAF3 cells assessed as growth inhibition measured after 72 hrs by CellTiter-Glo or CCK8 assay. It counts as cell-based. The procedure, abridged:
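Seeded at 1 to 2.5×10^4 cells/mL with various compound concentrations, 72 h. Viability read by CellTiter-Glo luminescence or CCK-8 absorbance (450/655 nm), normalized to DMSO control, GI50 from curve fit, triplicate testing.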
A general note: ATP-based viability assays read luminescence as a measure of living cells.

Data set [5] has as its system GIST882. Nature of the data set: Induction of apoptosis in human GIST882 cells assessed as cleavage of PARP at 0.1 to 3 uM by Western blot analysis. The data set is classed as functional, cell-based. Summed up:
as §2
On the technique in general: A western blot detects proteins with antibodies after separation by electrophoresis.

Data set [6] addresses T2, Mast/stem cell growth factor receptor Kit (Homo sapiens, UniProt P10721). The conditions noted are these: BaF3.
The target of data set [7] is T1, BCR/ABL p210 fusion protein. Nature of the data set: Inhibition of BCR/ABL p210 fusion protein mediated signaling pathways assessed as reduction in Stat5 phosphorylation at Y694 in human KU812 cells at 0.01 to 3 uM measured after 2 hrs by immunoblotting. The data set is classed as cell-based. The procedure, abridged:
as §1

A further data set has as its system KU812 cell line. Nature of the data set: Induction of apoptosis in human KU812 cells assessed as cleavage of PARP at 0.1 to 3 uM by Western blot analysis. It counts as functional, cell-based. Summed up: as §2
The target of data set [8] is T2, Mast/stem cell growth factor receptor Kit. Briefly: Inhibition of c-KIT autophosphorylation at Y703 in human GIST882 cells at 0.01 to 3 uM measured after 2 hrs by immunoblotting. It counts as cell-based. The procedure, abridged: as §1
In data set [9] the target is T1, BCR/ABL p210 fusion protein. Nature of the data set: Inhibition of BCR/ABL p210 fusion protein mediated signaling pathways assessed as reduction in CrkL phosphorylation at Y207 in human MEG01 cells at 0.01 to 3 uM measured after 2 hrs by immunoblotting. The data set is classed as cell-based. The conditions noted are these: MEG-01. The procedure, abridged:
as §1

The test system of data set [10] is BaF3. Nature of the data set: Inhibition of BCR/ABL p210 fusion protein Y253H mutant (unknown origin) expressed in BAF3 cells assessed as growth inhibition measured after 72 hrs by CellTiter-Glo or CCK8 assay. It counts as cell-based. To be noted: Homo sapiens. Summed up: (§3)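 BaF3 lines were made by retroviral transduction with kinase-fusion MSCV vectors packaged in HEK293T cells. Cells were selected with puromycin for 48 h, then selected again without IL-3 so growth depends on the introduced kinase. […] They were seeded at 1 to 2.5×10^4 cells/mL with compound dilutions and incubated 72 h. Viability was read by CellTiter-Glo luminescence or CCK-8 absorbance (450/655 nm), normalized to DMSO control; GI50 was curve-fitted from triplicate tests.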

Data set [11] can be described thus: Mean residence time (0 to t) in Sprague-Dawley rat at 10 mg/kg, po. The data set is classed as ADME, organism-based. To be noted: in vivo. The procedure, abridged: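 Male Sprague-Dawley rats, 6-8 weeks old, fasted overnight, dosed iv or po. Jugular vein blood (~0.2 mL, heparin) sampled at 1 min to 8 h (iv) or 5 min to 24 h (po). Plasma separated by centrifugation at 2-8 °C and stored at -80 °C before analysis.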

The test system of data set [12] is Mast/stem cell growth factor receptor Kit (Homo sapiens), P10721 [L576P]. Briefly: Inhibition of Tel-fused c-KIT L576P mutant (unknown origin) expressed in BAF3 cells assessed as growth inhibition measured after 72 hrs by CellTiter-Glo or CCK8 assay. The data set is classed as cell-based. Summed up:
as §3

Data set [13] relates to BaF3. Briefly: Inhibition of BCR/ABL p210 fusion protein H369P mutant (unknown origin) expressed in BAF3 cells assessed as growth inhibition measured after 72 hrs by CellTiter-Glo or CCK8 assay. The data set is classed as cell-based. The conditions noted are these: Homo sapiens. Summed up: as §3
In data set [14] the target is T2, Mast/stem cell growth factor receptor Kit. Briefly: Inhibition of c-KIT mediated signaling pathways assessed as reduction in ERK1/2 phosphorylation at T202/Y204 in human GISTT1 cells at 0.03 to 10 uM measured after 2 hrs by immunoblotting. It counts as cell-based. Summed up: as §1
A short description of data set [15]: Antiproliferative activity against human KU812 cells measured after 72 hrs by CellTiter-Glo or CCK8 assay. The data set is classed as functional. The conditions noted are these: KU812, 72 h.
For data set [16], the system named is K562. Briefly: Induction of apoptosis in human K562 cells assessed as cleavage of PARP at 0.1 to 3 uM by Western blot analysis. It counts as functional, cell-based. The procedure, abridged:
as §2

Data set [17] relates to Mast/stem cell growth factor receptor Kit (Homo sapiens), P10721 [V654A]. Briefly: Inhibition of Tel-fused c-KIT V654A mutant (unknown origin) expressed in BAF3 cells assessed as growth inhibition measured after 72 hrs by CellTiter-Glo or CCK8 assay. It counts as cell-based. The procedure, abridged: as §3
Sequence of Mast/stem cell growth factor receptor Kit (Homo sapiens), P10721 [V654A] (P10721 whole entry V654A, the tested form may be a part): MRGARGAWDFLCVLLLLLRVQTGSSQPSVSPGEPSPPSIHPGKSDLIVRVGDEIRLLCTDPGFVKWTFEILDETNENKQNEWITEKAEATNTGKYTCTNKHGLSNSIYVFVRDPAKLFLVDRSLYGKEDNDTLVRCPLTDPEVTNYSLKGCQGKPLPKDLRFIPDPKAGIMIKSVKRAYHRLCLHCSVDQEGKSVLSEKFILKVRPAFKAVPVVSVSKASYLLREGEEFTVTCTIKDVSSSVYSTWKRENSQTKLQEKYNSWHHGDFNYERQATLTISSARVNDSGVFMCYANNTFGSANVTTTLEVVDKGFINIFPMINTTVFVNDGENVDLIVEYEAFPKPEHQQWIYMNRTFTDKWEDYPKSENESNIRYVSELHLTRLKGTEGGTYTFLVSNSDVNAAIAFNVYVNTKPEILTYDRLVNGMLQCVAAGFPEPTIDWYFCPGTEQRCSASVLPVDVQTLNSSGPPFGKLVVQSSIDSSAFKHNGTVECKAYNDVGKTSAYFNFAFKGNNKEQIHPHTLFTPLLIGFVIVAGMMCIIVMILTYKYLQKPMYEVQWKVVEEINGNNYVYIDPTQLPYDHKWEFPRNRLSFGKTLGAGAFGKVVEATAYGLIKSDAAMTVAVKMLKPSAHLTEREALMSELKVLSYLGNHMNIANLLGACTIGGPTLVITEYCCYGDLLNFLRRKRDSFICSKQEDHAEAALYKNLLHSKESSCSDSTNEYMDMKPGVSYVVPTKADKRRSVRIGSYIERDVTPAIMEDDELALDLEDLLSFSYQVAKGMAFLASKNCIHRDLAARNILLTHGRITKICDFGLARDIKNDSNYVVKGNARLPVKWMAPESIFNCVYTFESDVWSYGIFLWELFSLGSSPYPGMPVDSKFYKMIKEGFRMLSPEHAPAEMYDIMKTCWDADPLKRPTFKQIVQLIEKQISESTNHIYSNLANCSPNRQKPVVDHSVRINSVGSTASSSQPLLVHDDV
Data set [18] is described as follows: AUC (0 to t) in Sprague-Dawley rat at 10 mg/kg, po. It counts as ADME, organism-based. The conditions noted are these: in vivo. Summed up:
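Male Sprague-Dawley rats aged six to eight weeks were fasted overnight and then dosed iv or orally. Blood (~0.2 mL) was drawn from the jugular vein into heparin and kept on ice. Sampling was at 1 min to 8 h for iv and 5 min to 24 h for oral. Plasma was separated by centrifugation at 2-8 °C and stored at -80 °C until analysis.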

Data set [19] concerns GIST882. Briefly: Induction of apoptosis in human GIST882 cells assessed as increase in cleaved caspase-3 level at 0.1 to 3 uM by Western blot analysis. It counts as functional, cell-based. Summed up:
as §2

In data set [20] the target is T2, Mast/stem cell growth factor receptor Kit. The conditions noted are these: 1 uM.
Data set [21] shares this target. The conditions noted are these: GISTT1, 1 uM.
Data set [22] shares this target. The conditions noted are these: 1 uM. The source holds these as a separate data set.
Data set [23] shares this target. The conditions noted are these: 1 uM. The source holds these as a separate data set.
Data set [24] in a line: Cell cycle arrest in human K562 cells assessed as accumulation at G0/G1 phase at 1 uM after 24 hrs by propidium iodide/RNase staining based flow cytometry. It counts as functional. The procedure, abridged: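 Cells were exposed to serially diluted compound, then fixed in cold 70% ethanol overnight at -20 °C. They were stained with PI/RNase buffer for DNA-content cell-cycle analysis.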

Active and inactive are the calls of the source. No cut-off for these calls is given here.

T1 sequence (A1Z199 1-97): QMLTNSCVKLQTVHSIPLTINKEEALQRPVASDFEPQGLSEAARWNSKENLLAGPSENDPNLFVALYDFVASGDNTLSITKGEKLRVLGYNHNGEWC
T2 sequence (P10721 whole entry, the tested form may be a part): as the sequence (P10721 whole entry V654A, the tested form may be a part) above, with A654V counted along it
Sequence of Mast/stem cell growth factor receptor Kit (Homo sapiens), P10721 [L576P] (P10721 whole entry L576P, the tested form may be a part): as the sequence (P10721 whole entry V654A, the tested form may be a part) above, with L576P, A654V counted along it
Sequence of Tyrosine-protein kinase ABL1 (P00519 whole entry): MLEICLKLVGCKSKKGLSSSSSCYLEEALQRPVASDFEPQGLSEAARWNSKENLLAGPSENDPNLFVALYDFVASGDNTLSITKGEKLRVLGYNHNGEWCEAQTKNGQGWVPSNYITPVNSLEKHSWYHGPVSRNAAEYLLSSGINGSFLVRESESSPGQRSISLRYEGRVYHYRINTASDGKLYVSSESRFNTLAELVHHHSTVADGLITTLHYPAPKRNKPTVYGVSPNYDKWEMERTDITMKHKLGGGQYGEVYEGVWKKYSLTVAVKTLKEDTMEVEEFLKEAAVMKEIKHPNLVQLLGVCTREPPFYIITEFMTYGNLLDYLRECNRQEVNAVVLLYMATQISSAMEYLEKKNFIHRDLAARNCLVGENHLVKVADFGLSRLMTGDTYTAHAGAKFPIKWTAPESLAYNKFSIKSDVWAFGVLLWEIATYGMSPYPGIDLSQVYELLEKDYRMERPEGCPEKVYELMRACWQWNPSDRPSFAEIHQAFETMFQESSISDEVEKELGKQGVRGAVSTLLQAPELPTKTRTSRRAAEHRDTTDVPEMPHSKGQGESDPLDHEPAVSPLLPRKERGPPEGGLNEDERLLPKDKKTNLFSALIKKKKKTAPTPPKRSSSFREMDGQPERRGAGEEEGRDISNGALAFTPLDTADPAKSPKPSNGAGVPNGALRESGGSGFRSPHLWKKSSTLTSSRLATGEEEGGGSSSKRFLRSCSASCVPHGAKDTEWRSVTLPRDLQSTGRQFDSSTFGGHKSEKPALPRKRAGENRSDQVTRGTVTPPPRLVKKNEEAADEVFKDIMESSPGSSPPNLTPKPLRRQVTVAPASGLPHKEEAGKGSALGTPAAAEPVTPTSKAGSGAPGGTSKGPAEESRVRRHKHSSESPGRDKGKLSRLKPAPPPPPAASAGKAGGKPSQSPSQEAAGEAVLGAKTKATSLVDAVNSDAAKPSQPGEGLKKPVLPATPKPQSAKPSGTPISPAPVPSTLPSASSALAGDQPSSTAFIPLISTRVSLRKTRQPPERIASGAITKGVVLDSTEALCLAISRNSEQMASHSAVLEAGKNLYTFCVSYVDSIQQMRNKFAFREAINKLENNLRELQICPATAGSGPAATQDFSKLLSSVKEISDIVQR

For orientation: IC50 means the point on the concentration scale where inhibition reaches its midpoint. Read a low IC50 as higher potency. What is called GI50 is the concentration that inhibits growth by half. The MRT last is a mean duration of stay, worked out from the concentration-time curve. As a reminder, the AUC(0-t) is exposure summed from dosing to a finite time, without extrapolation to infinity. Low readings indicate low exposure, high ones high exposure. With `Cc1ccc(C(=O)N2CCC(Oc3cc(NC(=O)c4ccc(CN5CCN(C)CC5)c(C(F)(F)F)c4)ccc3C)CC2)cn1`, the inhibition entry in [1], in data set [7], in data set [8], in [9] and in data set [14] was “Active” throughout. The same molecule yielded an IC50 in data set [2] of 0.046 µM. The outcome with K562 [3], with GIST882 [5], in the data set with KU812 cell line, with K562 [16] and in the data set on GIST882 [19] was Active. For the same molecule, the 50% growth inhibitory concentration (GI50) was 0.033 µM in [4]; 0.149 µM in data set [6]; 1.67 µM in the data set with BaF3 [10]; 0.221 µM in data set [12]; 0.98 µM in the data set with BaF3 [13]; 0.056 µM in data set [15]. In data set [17], the GI50 worked out at 1.84 µM. This molecule returned an MRT last in [11] of 5.75 h. For the same molecule, in data set [18], the AUC(0-t) came to 2.42 µg·h/mL.

On to `Cc1ccc(NC(=O)c2ccc(CN3CCN(C)CC3)cc2)cc1Nc1nccc(-c2cccnc2)n1` [IMATINIB], for which the inhibition entry in data set [20], in data set [21], in data set [22] and in data set [23] was “Active” each time. Besides, the outcome in [24] was Active.

Source of the values: ChEMBL document CHEMBL3877303 (J Med Chem, 2017).
